From ChEMBL document CHEMBL5661986, “Discovery of the SMYD3 Inhibitor BAY-6035 Using Thermal Shift Assay (TSA)-Based High-Throughput Screening” (SLAS Discov, 2021)
The source made the active and inactive calls. The rule behind the calls is not given here.

Legend:
[1] = system: COLO-679; assay: Antiproliferative activity against human COLO-679 cells assessed as inhibition of cell viability measured for 3 to 5 days by alamar blue staining based assay; assay type: functional
[2] = target: Casein kinase I isoform gamma-3 (Homo sapiens, UniProt Q9Y6M4); assay: Inhibition of CSNK1G3 (unknown origin)
[3] = target: Casein kinase I isoform alpha (Homo sapiens, UniProt P48729); assay: Inhibition of CSNK1A1 (unknown origin)
Sequence of Casein kinase I isoform alpha (P48729 whole entry, canonical isoform): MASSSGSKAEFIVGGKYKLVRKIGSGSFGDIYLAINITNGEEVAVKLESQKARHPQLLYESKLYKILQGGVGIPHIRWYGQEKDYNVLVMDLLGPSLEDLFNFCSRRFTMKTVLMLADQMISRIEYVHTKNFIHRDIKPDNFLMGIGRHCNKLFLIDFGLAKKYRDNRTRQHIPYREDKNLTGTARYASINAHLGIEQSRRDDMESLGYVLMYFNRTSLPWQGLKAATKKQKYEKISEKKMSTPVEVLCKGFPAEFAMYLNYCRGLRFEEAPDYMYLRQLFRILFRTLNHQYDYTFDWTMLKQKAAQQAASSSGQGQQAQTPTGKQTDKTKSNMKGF

[4] = Antiproliferative activity against human NCI-H2110 cells assessed as inhibition of cell viability measured for 3 to 5 days by alamar blue staining based assay; assay type: functional
[5] = target: Histone-lysine N-methyltransferase, H3 lysine-79 specific (Homo sapiens) (UniProt Q8TEK3); assay: Inhibition of DOT1L (unknown origin)
Sequence of Histone-lysine N-methyltransferase, H3 lysine-79 specific (Homo sapiens) (Q8TEK3 whole entry, looked up, the tested form may be a part): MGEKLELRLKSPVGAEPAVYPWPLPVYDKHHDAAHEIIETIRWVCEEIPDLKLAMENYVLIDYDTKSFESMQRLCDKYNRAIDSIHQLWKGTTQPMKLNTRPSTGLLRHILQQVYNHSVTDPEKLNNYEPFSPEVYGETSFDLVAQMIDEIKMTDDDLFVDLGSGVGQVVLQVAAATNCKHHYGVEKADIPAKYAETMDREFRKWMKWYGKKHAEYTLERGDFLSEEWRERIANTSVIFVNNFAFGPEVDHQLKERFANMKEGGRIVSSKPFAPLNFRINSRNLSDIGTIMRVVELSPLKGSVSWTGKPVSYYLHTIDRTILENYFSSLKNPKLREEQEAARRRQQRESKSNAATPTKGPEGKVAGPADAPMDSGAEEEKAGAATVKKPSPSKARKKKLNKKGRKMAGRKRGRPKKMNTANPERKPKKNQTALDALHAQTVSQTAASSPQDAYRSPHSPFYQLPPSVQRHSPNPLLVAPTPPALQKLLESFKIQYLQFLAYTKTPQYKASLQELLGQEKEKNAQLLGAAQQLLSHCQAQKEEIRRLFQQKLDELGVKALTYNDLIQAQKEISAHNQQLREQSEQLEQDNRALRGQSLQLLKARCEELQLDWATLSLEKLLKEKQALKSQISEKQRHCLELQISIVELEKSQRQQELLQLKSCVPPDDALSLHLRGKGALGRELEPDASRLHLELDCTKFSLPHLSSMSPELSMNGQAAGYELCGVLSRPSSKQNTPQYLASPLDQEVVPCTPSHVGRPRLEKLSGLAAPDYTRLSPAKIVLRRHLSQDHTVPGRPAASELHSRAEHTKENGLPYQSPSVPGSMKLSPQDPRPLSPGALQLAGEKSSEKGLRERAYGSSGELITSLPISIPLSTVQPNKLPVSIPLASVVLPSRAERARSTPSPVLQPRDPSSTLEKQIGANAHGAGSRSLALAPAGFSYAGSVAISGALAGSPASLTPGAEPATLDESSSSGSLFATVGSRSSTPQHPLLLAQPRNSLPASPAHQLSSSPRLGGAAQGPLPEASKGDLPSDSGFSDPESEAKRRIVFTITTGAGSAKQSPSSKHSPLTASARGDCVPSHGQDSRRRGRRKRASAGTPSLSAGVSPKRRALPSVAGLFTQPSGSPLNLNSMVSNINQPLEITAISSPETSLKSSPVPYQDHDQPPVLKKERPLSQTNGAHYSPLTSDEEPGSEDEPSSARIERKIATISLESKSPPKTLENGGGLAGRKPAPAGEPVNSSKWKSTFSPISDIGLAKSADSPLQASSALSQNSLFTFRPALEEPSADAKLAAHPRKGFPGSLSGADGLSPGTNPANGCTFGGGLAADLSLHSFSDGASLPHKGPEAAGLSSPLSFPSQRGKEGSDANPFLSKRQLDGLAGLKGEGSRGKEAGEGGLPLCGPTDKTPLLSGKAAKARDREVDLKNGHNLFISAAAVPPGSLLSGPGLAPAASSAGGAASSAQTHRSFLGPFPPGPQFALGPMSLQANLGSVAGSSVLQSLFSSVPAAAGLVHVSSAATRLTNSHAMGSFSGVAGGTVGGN

[6] = target: Mitogen-activated protein kinase 7 (Homo sapiens, UniProt Q13164); assay: Inhibition of GST-tagged ERK5 catalytic domain (unknown origin) in presence of ATP
[7] = target: Histone-lysine N-methyltransferase SETDB1 (Homo sapiens) (UniProt Q15047); assay: Inhibition of SETDB1 (unknown origin)
[8] = target: Histone-arginine methyltransferase CARM1 (Homo sapiens) (UniProt Q86X55); assay: Inhibition of PRMT4 (unknown origin)
[9] = target: T1, Histone-lysine N-methyltransferase SMYD3 (Homo sapiens, UniProt Q9H7B4); assay: Binding affinity to recombinant human SMYD3 expressed in Escherichia coli assessed as dissociation constant by isothermal titration calorimetry
T1 sequence (Q9H7B4 whole entry): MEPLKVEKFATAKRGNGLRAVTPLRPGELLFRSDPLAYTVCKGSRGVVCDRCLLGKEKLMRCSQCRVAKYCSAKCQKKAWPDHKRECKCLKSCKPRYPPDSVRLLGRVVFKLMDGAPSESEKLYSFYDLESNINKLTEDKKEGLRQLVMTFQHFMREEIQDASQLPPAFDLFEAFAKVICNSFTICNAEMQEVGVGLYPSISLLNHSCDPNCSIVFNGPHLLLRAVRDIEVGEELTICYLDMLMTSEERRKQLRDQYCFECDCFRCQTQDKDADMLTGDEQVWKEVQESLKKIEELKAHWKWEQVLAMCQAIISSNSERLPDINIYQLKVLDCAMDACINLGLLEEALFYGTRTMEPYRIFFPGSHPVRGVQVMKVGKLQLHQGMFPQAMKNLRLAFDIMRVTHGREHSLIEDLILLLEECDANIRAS
In short: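 Syringe held compound at 0.3 mM in 20 mM HEPES pH 7.4, 150 mM NaCl, 0.005% Tween 20, 2.5% DMSO; eight 4 µL injections at 180 s intervals into SMYD3.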

[10] = species on record: Homo sapiens; assay: Selectivity ratio of IC50 for recombinant human SMYD3 to the IC50 for inhibition of SMYD3- dependent MAP3K2 methylation
[11] = system: Jurkat; assay: Antiproliferative activity against human Jurkat cells assessed as inhibition of cell viability measured for 3 to 5 days by alamar blue staining based assay; assay type: functional
[12] = target: Epidermal growth factor receptor (Homo sapiens, UniProt P00533); assay: Inhibition of EGFR (unknown origin) in presence of ATP
Sequence of Epidermal growth factor receptor (P00533 whole entry): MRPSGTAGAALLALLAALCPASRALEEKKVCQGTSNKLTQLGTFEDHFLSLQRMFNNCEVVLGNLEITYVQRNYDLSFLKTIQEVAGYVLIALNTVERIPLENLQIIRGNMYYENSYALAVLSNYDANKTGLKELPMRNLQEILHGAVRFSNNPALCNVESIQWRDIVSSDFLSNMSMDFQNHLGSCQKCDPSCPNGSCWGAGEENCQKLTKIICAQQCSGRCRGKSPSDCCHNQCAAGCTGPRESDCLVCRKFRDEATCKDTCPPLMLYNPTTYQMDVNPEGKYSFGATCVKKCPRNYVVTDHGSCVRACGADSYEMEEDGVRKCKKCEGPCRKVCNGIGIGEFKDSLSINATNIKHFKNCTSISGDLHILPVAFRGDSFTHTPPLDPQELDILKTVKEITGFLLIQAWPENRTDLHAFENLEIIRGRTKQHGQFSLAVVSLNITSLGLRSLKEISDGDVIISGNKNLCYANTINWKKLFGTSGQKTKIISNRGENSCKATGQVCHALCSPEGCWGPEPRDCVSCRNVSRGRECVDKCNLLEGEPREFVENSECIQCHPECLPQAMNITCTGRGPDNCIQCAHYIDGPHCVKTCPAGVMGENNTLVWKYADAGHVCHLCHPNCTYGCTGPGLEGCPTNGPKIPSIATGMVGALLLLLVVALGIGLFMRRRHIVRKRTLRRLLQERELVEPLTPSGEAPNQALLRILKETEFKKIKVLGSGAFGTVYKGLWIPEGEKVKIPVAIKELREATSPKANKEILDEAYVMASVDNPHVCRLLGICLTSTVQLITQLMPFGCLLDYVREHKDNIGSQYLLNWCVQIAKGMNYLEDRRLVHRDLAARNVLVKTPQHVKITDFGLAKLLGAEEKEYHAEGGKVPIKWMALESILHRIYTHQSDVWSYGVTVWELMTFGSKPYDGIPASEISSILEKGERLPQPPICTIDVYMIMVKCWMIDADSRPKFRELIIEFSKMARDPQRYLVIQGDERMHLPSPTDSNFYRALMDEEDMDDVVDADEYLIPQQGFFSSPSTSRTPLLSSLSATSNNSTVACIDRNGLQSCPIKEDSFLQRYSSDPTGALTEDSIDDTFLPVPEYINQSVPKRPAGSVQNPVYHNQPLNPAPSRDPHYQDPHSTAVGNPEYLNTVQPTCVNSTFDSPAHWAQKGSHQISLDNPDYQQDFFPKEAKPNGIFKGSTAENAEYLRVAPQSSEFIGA

[13] = target: Dual specificity mitogen-activated protein kinase kinase 5 (Homo sapiens, UniProt Q13163); assay: Inhibition of MEK5 (unknown origin) by competition binding assay
[14] = Lipophilicity, log D of the compound at pH 7.5; assay type: physicochemical; conditions: buffer
[15] = target: Protein arginine N-methyltransferase 7 (Homo sapiens) (UniProt Q9NVM4); assay: Inhibition of PRMT7 (unknown origin)
[16] = target: Cyclin-dependent kinase 12 (Homo sapiens, UniProt Q9NYV4); assay: Inhibition of CDK12 (unknown origin) by using c-myc peptide as substrate in presence of ATP
[17] = target: Cyclin-dependent kinase 2/cyclin E1 (Homo sapiens, UniProt P24941); assay: Inhibition of CDK2/CyclinE (unknown origin) in presence of ATP; assay type: protein-complex assay
[18] = target: T2, Histone-lysine N-methyltransferase SMYD3 (Homo sapiens) (UniProt Q9H7B4); assay: Inhibition of SMYD3 (unknown origin)
T2 sequence (whole entry): T1 sequence (Q9H7B4 whole entry)
In short: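 Recombinant human SMYD3 (aa 1–428, E. coli-expressed, His tag removed by TEV) at 10 nM. Reaction with 335 nM ³H-SAM and 15 µM biotinylated MAP3K2(249–273) peptide in 20 mM Tris pH 9, 2.5 mM DTT, 0.01% Triton X-100, 40 min at 23 °C. GuHCl quench, then SPA count of incorporated radioactivity. Quadruplicates normalized to DMSO and no-enzyme controls; IC50 from four-parameter logistic fit.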

[19] = target: T1, Histone-lysine N-methyltransferase SMYD3; assay: Binding affinity to recombinant human SMYD3 expressed in Escherichia coli assessed as catalytic inhibition using DYDNPIFEKFGKGGTYPRRYHVSYHGK-Biotin as substrate by scintillation proximity assay
[20] = target: Cyclin-dependent kinase 13 (Homo sapiens, UniProt Q14004); assay: Inhibition of CDK13 (unknown origin) by using c-myc peptide as substrate in presence of ATP
[21] = target: Receptor-type tyrosine-protein kinase FLT3 (Homo sapiens, UniProt P36888); assay: Inhibition of FLT3 (unknown origin)
[22] = target: Protein arginine N-methyltransferase 9 (Homo sapiens) (UniProt Q6P2P2); assay: Inhibition of PRMT9 (unknown origin)
Sequence of Protein arginine N-methyltransferase 9 (Homo sapiens) (Q6P2P2 whole entry): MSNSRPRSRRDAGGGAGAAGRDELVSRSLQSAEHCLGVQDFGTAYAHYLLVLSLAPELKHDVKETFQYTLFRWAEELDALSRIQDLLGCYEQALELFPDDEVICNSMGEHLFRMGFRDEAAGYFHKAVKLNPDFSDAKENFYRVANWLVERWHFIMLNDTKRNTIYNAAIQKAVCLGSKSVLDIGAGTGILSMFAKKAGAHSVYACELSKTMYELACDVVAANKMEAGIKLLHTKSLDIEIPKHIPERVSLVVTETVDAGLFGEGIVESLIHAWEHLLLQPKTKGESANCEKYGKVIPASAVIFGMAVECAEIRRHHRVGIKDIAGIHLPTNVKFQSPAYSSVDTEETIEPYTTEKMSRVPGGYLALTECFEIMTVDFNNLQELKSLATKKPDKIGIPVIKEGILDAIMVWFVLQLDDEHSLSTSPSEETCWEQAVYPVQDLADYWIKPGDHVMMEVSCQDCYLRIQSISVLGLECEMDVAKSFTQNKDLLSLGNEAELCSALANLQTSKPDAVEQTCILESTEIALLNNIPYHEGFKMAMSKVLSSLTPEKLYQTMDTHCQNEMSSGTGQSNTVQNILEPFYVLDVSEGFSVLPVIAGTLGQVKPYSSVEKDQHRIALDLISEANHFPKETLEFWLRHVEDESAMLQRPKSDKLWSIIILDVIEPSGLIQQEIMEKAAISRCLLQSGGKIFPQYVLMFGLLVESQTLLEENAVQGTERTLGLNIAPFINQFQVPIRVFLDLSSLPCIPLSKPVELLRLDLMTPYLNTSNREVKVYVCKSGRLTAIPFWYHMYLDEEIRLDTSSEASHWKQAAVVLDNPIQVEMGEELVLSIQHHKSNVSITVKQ

[23] = target: Histone acetyltransferase p300 (Homo sapiens) (UniProt Q09472); assay: Inhibition of EP300 (unknown origin)
[24] = target: T2, Histone-lysine N-methyltransferase SMYD3 (Homo sapiens); assay: Binding affinity to biotinylated SMYD3 (unknown origin) assessed as association rate constant (Kon) using S-adenosyl-l-methionine as substrate by surface plasmon resonance analysis
In short: (§1)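 Biotinylated SMYD3 (aa 1–428) captured (~4700 RU) on streptavidin chip, empty reference flow cell; 25 °C; running buffer 20 mM HEPES pH 7.4, 150 mM NaCl, 3 mM EDTA, 0.05% Tween-20, 2% DMSO, plus 50 µM SAM. Single-cycle kinetics, five concentrations 25–2000 nM, 60 s contact, 300 s dissociation, 30 µL/min; triplicate.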

[25] = target: Histone-lysine N-methyltransferase SETD7 (Homo sapiens) (UniProt Q8WTS6); assay: Inhibition of SETD7 (unknown origin)
Sequence of Histone-lysine N-methyltransferase SETD7 (Homo sapiens) (Q8WTS6 whole entry): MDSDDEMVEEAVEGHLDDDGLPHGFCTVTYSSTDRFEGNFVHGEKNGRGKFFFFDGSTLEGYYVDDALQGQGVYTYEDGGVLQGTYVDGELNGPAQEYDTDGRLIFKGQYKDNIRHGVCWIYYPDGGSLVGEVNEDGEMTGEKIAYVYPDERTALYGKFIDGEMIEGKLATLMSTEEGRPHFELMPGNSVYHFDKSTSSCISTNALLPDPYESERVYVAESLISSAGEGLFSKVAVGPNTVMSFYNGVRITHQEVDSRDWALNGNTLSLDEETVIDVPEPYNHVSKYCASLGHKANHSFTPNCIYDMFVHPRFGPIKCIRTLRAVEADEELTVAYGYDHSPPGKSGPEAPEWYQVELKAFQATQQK

[26] = target: MAP kinase-interacting serine/threonine-protein kinase 2 (Homo sapiens, UniProt Q9HBH9); assay: Inhibition of MKNK2 (unknown origin) in presence of ATP
Sequence of MAP kinase-interacting serine/threonine-protein kinase 2 (Q9HBH9 whole entry): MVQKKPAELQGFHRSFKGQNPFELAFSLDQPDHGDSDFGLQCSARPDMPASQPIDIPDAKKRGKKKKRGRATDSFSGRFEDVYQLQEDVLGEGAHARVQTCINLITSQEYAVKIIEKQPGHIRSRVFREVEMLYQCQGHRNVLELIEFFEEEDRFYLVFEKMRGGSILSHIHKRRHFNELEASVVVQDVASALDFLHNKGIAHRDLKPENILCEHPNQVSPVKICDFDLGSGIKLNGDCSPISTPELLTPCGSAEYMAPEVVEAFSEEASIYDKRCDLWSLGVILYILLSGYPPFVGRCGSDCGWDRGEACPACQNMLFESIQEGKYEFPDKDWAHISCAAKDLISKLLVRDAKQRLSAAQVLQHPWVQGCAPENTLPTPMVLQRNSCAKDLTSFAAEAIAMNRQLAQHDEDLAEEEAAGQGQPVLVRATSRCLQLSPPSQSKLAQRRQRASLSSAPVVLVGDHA

[27] = target: T2, Histone-lysine N-methyltransferase SMYD3 (Homo sapiens); assay: Binding affinity to biotinylated SMYD3 (unknown origin) assessed as dissociation rate constant (Koff) using S-adenosyl-l-methionine as substrate by surface plasmon resonance analysis; in short: as §1
[28] = species on record: Homo sapiens; assay: Inhibition of GLP (unknown origin)
[29] = system: Histone-lysine N-methyltransferase SMYD3 (Homo sapiens), Q9H7B4 [UNDEFINED MUTATION]; assay: Inhibition of SMYD3 catalytic inactive mutant co-expressed with HA-tagged MAP3K2 transfected in human HeLa cells assessed as reduction of MAP3K2-K260me3 level at 1.1 uM incubated for 20 hrs by Western blotting analysis relative to control; assay type: cell-based
In short: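 After 4 h, compound or DMSO for 20 h. Lysates immunoblotted for MAP3K2-K260me3 (in-house antibody), HA, SMYD3 and MAP3K2 with infrared secondaries. K260me3 signal normalized to HA; three technical replicates, mean ± SEM, nonlinear fit.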

Compound: C[C@H]1CC(=O)Nc2cc(C(=O)NCCC3CC3)ccc2N1C(=O)N1CC2CC2C1 (some centres undefined)
- IC50 [1]: > 10 µM
- IC50 [2]: > 20 µM
- IC50 [3]: > 20 µM
- IC50 [4]: > 10 µM
- inhibition [5]: inactive
- IC50 [6]: > 20 µM
- inhibition [7]: inactive
- inhibition [8]: inactive
- Kd [9]: 0.133 µM
- Ratio IC50 [10]: 2
- IC50 [11]: > 10 µM
- IC50 [12]: > 20 µM
- IC50 [13]: > 20 µM
- logD [14]: 1.9
- inhibition [15]: inactive
- IC50 [16]: > 20 µM
- IC50 [17]: > 20 µM
- inhibition [18]: Active
- IC50 [19]: 0.088 µM
- IC50 [20]: > 20 µM
- IC50 [21]: > 20 µM
- inhibition [22]: inactive
- inhibition [23]: inactive
- Ka [24]: 3.1 10^5/M/s
- inhibition [25]: inactive
- IC50 [26]: > 20 µM
- Kdiss [27]: 3 10^-2/s
- inhibition [28]: inactive
- inhibition [29]: 86%
